These results are taken from ChEMBL document CHEMBL2062417, “Biotinylated quercetin as an intrinsic photoaffinity proteomics probe for the identification of quercetin target proteins” (Bioorg Med Chem, 2011).

For assay [1], the target named is ATP synthase F(1) complex subunit beta, mitochondrial (Homo sapiens) (UniProt P06576). The assay can be described thus: Binding affinity to ATP5B in human Jurkat cells at 150 uM followed by UV irradiation for 30 mins with Wood's glass filtered medium pressure mercury arc light prior to cell lysis measured after denaturing wash by SDS-PAGE based pull down assay. In outline: (§1)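 Jurkat cells were grown in RPMI with 10% FBS (about 15×10^6 cells) and treated 2 h with 150 μM BioQ in 3% aqueous DMSO. They were heat-shocked at 43 °C for 30 min, recovered 1 h at 37 °C, and UV-irradiated (320–400 nm, peak 365 nm, 30 min, 4 °C) before or after sonication lysis. Streptavidin-agarose capture ran 1 h. Beads were washed ≥3× with lysis buffer or 2% SDS Tris pH 7.4, boiled, run on 12% SDS-PAGE and silver-stained.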

Assay [2] concerns the target T1, Ubiquitin-like modifier-activating enzyme 1 (Homo sapiens) (UniProt P22314).
T1 sequence (whole entry): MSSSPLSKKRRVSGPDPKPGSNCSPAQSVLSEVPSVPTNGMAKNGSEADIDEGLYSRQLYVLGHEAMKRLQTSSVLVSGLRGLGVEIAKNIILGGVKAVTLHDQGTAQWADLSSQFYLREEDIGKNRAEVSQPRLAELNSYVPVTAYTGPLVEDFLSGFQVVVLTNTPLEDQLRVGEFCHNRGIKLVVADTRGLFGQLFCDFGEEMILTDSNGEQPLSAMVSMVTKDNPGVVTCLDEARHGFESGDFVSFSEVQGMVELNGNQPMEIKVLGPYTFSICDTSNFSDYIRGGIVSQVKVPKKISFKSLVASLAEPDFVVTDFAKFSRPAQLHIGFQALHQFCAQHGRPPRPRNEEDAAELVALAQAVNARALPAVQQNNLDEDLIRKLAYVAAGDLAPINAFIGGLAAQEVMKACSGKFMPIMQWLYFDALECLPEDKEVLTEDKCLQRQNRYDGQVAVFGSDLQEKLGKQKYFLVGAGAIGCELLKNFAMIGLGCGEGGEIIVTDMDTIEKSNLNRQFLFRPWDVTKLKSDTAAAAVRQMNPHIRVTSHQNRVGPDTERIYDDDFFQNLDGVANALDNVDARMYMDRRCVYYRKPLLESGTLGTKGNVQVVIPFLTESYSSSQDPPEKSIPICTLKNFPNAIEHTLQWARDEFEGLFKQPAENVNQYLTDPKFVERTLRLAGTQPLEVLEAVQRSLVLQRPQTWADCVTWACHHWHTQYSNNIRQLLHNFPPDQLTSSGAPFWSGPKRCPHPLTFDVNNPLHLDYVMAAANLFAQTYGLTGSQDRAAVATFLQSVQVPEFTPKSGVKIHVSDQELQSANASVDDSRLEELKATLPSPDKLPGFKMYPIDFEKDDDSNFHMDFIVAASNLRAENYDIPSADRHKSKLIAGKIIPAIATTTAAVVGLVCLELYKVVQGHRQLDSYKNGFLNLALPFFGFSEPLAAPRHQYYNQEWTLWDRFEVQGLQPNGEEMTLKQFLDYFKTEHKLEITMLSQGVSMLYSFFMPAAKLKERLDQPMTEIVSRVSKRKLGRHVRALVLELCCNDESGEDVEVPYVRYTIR
The assay can be described thus: Binding affinity to UBA1 in human Jurkat cells at 150 uM followed by UV irradiation for 30 mins with Wood's glass filtered medium pressure mercury arc light prior to cell lysis measured after denaturing wash by SDS-PAGE based pull down assay. In outline:
as §1

For assay [3], the target named is RuvB-like 2 (Homo sapiens) (UniProt Q9Y230). Nature of the assay: Binding affinity to RUVBL2 in human Jurkat cells at 150 uM followed by UV irradiation for 30 mins with Wood's glass filtered medium pressure mercury arc light prior to cell lysis measured after denaturing wash by LC-MS/MS based pull down assay. In outline:
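Silver-stained bands from cells irradiated before lysis were excised, destained, reduced with 10 mM DTT, alkylated with 50 mM iodoacetamide and digested with trypsin overnight. Peptides were extracted in 1% TFA/50% acetonitrile. Nano-C18 LC used a 2–50% acetonitrile gradient with 0.1% formic acid over 50 min at 260 nL/min, followed by MS/MS identification.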

Assay [4] has the same target. The assay can be described thus: Binding affinity to RUVBL2 in human Jurkat cells at 150 uM followed by UV irradiation for 30 mins with Wood's glass filtered medium pressure mercury arc light prior to cell lysis measured after denaturing wash by SDS-PAGE based pull down assay. In outline: as §1
Assay [5] addresses Heat shock-related 70 kDa protein 2 (Homo sapiens) (UniProt P54652). The assay can be described thus: Binding affinity to HSPA2 in human Jurkat cells at 150 uM followed by UV irradiation for 30 mins with Wood's glass filtered medium pressure mercury arc light prior to cell lysis measured after denaturing wash by SDS-PAGE based pull down assay. In outline: as §1
The target in assay [6] is Heat shock protein HSP 90-alpha (Homo sapiens) (UniProt P07900). The assay can be described thus: Binding affinity to HSP90AA1 in human Jurkat cells at 150 uM followed by UV irradiation for 30 mins with Wood's glass filtered medium pressure mercury arc light prior to cell lysis measured after denaturing wash by SDS-PAGE based pull down assay. In outline:
as §1

The subject of another assay is Jurkat. Nature of the assay: Binding affinity to quercetin binding protein in human Jurkat cells at 150 uM followed by UV irradiation for 30 mins with Wood's glass filtered medium pressure mercury arc light before cell lysis measured after denaturing wash by Western blotting based pull down assay in presence of heat shock. In outline: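 Streptavidin pull-downs from heat-shocked, BioQ-treated (150 μM), UV-irradiated Jurkat cells received a 2% SDS wash. Proteins were transferred from SDS gels to nitrocellulose and blocked overnight in 3% BSA at 4 °C. Blots were probed 1 h with HRP-conjugated anti-biotin antibody and developed with 4-chloro-1-naphthol/0.01% H2O2, with no-UV and no-probe controls.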
Background: A western blot detects proteins with antibodies after separation by electrophoresis.

The target in assay [7] is Calcium/calmodulin-dependent protein kinase type II subunit beta (Homo sapiens, UniProt Q13554). Nature of the assay: Inhibition of CAMK2 using autocamtide-2 as substrate after 30 mins by PKLight assay.
The target in the next assay is Casein kinase II (Homo sapiens, UniProt P19784+P67870+P68400). Nature of the assay: Inhibition of CK2 using RRRADDSDDDDD as substrate after 30 mins by PKLight assay. The format is protein-complex assay.
The target in assay [8] is ATP synthase F(1) complex subunit alpha, mitochondrial (Homo sapiens) (UniProt P25705). Nature of the assay: Binding affinity to ATP5A1 in human Jurkat cells at 150 uM followed by UV irradiation for 30 mins with Wood's glass filtered medium pressure mercury arc light after cell lysis measured after denaturing wash by SDS-PAGE based pull down assay. In outline: as §1
Assay [9] has the same target. The assay can be described thus: Binding affinity to ATP5A1 in human Jurkat cells at 150 uM followed by UV irradiation for 30 mins with Wood's glass filtered medium pressure mercury arc light prior to cell lysis measured after denaturing wash by SDS-PAGE based pull down assay. In outline:
as §1

The target in assay [10] is Eukaryotic translation initiation factor 3 subunit F (Homo sapiens) (UniProt O00303). The assay can be described thus: Binding affinity to EIF3F in human Jurkat cells at 150 uM followed by UV irradiation for 30 mins with Wood's glass filtered medium pressure mercury arc light after cell lysis measured after denaturing wash by SDS-PAGE based pull down assay. In outline:
as §1

pIC50: −log10 of the molar value. Activity calls are given as the source filed them. No cut-off for these calls is given here.

ATP synthase F(1) complex subunit alpha, mitochondrial (Homo sapiens), sequence (P25705 whole entry, one chain of several): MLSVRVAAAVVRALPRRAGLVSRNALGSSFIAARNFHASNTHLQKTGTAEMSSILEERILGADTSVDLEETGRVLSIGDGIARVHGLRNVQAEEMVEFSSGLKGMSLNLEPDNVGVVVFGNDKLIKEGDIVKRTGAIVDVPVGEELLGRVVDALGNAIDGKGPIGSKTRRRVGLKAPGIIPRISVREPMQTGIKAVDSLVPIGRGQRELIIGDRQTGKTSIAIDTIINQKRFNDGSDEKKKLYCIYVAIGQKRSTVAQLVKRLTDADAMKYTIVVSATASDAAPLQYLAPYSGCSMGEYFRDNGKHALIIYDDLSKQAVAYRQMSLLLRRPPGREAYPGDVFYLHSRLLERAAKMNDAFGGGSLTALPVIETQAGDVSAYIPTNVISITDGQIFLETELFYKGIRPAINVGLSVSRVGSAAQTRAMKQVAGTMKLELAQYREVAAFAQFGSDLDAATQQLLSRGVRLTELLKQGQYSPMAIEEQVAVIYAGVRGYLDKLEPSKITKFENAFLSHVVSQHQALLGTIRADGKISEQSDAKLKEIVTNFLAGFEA
RuvB-like 2 (Homo sapiens), sequence (Q9Y230 whole entry): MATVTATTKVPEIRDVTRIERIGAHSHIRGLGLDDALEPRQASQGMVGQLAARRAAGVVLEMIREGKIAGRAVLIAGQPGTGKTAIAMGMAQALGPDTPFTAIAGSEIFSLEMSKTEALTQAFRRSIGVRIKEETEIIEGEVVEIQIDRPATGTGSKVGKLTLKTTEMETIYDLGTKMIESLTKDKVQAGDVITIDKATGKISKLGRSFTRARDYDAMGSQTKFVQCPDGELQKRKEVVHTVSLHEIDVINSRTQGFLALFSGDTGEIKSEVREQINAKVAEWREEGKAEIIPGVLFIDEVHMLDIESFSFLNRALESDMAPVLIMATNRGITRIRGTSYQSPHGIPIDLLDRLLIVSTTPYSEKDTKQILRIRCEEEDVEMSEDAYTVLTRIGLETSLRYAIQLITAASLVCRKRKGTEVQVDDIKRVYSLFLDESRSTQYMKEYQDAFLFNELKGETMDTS
Heat shock-related 70 kDa protein 2 (Homo sapiens), sequence (P54652 whole entry): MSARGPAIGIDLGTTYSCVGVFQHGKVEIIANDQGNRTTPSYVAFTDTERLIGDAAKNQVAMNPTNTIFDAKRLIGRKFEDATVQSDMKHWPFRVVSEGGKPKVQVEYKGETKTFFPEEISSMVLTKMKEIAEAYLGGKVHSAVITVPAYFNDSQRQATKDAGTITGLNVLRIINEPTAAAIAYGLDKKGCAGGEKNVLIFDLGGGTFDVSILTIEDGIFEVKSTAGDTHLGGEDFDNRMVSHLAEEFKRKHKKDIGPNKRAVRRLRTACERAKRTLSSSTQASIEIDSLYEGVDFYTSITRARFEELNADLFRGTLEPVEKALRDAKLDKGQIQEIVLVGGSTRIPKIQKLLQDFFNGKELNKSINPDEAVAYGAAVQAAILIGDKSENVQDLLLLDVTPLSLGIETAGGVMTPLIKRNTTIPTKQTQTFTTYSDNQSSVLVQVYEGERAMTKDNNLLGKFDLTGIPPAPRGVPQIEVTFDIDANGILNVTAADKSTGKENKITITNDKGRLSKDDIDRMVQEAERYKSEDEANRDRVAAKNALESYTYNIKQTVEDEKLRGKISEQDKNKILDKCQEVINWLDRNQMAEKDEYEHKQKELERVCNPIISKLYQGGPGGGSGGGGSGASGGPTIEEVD
Casein kinase II, sequence (P67870 whole entry): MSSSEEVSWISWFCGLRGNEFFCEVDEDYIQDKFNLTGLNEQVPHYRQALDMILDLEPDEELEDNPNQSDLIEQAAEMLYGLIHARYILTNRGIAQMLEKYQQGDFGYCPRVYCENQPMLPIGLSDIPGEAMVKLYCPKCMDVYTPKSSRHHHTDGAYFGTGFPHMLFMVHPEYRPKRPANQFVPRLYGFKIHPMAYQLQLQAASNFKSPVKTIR
Casein kinase II, sequence (P68400 whole entry): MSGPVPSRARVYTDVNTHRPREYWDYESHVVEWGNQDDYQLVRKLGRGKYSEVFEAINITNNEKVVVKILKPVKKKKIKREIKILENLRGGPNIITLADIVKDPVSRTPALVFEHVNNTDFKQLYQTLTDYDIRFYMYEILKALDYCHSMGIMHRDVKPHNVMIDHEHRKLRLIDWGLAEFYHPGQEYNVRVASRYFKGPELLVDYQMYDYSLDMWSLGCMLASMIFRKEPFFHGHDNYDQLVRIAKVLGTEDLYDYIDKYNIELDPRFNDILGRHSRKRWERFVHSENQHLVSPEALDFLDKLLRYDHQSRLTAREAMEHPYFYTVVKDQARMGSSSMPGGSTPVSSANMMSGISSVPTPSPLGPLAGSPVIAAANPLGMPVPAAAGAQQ
Casein kinase II, sequence (P19784 whole entry): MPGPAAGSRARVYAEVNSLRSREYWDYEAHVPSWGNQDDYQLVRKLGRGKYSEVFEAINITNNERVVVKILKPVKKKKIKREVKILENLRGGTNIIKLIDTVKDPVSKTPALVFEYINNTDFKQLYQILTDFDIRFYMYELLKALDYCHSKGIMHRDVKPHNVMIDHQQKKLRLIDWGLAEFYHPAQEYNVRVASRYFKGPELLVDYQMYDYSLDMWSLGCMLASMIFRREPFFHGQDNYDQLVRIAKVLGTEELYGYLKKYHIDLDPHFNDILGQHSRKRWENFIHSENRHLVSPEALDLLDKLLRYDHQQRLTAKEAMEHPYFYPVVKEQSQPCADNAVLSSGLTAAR
Calcium/calmodulin-dependent protein kinase type II subunit beta, sequence (Q13554 whole entry): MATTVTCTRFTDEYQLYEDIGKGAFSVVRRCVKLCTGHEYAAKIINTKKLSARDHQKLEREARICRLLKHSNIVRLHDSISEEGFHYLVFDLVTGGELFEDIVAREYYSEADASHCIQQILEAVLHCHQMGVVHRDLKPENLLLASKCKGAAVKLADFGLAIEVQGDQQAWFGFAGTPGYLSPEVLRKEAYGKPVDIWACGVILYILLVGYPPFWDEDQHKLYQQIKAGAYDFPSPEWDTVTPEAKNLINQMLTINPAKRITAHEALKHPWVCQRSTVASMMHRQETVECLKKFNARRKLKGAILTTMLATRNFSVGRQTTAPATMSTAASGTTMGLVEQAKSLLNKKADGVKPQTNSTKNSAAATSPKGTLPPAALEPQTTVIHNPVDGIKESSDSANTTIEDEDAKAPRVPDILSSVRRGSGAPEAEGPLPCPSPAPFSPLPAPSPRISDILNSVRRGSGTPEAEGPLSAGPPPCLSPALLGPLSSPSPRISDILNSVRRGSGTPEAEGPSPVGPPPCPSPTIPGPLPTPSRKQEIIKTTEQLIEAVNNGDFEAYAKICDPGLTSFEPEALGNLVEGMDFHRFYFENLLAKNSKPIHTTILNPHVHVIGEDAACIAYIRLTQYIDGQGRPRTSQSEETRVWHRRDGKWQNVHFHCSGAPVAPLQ
Eukaryotic translation initiation factor 3 subunit F (Homo sapiens), sequence (O00303 whole entry): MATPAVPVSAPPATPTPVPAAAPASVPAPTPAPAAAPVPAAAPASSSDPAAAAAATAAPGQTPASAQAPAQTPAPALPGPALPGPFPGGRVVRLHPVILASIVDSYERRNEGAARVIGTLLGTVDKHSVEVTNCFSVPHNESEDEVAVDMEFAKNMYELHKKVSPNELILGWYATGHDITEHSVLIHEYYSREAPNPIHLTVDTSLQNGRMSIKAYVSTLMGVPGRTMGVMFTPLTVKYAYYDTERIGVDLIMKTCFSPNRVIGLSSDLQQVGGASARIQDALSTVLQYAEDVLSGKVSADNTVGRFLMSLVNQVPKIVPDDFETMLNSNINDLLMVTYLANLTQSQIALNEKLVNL
ATP synthase F(1) complex subunit beta, mitochondrial (Homo sapiens), sequence (P06576 whole entry, one chain of several): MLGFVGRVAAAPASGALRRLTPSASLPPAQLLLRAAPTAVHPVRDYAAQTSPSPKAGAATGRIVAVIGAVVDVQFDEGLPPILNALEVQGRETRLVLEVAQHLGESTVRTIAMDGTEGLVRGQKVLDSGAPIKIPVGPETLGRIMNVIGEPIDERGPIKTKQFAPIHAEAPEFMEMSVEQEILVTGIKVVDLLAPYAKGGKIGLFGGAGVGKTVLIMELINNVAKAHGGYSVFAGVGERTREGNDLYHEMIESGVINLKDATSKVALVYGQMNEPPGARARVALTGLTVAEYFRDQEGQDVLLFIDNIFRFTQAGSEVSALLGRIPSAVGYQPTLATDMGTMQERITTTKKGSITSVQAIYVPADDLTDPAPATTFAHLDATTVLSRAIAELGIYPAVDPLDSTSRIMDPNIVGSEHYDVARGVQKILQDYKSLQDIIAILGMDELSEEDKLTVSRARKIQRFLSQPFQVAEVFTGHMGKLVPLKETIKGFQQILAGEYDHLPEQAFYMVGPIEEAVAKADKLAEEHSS

By pIC50 is commonly meant the negative decadic logarithm of the IC50, by convention in mol/L. As to `O=C(CCCC[C@@H]1SC[C@@H]2NC(=O)N[C@@H]21)NCCOCCOCCNC(=O)COc1cc(O)c2c(=O)c(O)c(-c3ccc(O)c(O)c3)oc2c1`, the outcome in [1], in assay [2], in assay [3], in assay [4], in assay [5] and in assay [6] was Active. The result (in the assay with Jurkat; in [8]; in assay [9]; in [10]) was Active. Also, the figures for the pIC50 (in assay [7]; on Casein kinase II) were 4.59 and 5.49, respectively.
